Bioassay records from PubChem.
MrgX1 allo act – allosterically activates human MrgX1 receptor signaling | Q96LB2 | MrgX1-HEK293, Fluo-4 calcium flux, FDSS; active compounds read high | B-score at 10 µM | 0.63% of 310,000 active | AID 588675;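 active = plate-corrected calcium response at least 3 library SD above typical, normal starting fluorescence, not activating the receptor alone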;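 note: compound read alongside a low EC10 to EC30 dose of BAM8-22 agonist; peak minus trough fluorescence over baseline measured at the second addition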
Target sequence (Q96LB2 whole entry, looked up): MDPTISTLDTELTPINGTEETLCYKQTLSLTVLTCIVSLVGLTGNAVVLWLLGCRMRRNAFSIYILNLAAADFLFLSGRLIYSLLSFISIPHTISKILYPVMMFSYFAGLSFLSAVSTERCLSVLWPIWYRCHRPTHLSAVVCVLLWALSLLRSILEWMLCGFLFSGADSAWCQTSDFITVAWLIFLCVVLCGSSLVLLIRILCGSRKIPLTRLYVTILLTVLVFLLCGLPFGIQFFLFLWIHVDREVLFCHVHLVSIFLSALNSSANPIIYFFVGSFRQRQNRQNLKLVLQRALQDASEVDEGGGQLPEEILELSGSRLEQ
MrgX1 antagonist – blocks BAM8-22 activation of human MrgX1 receptor | MRGX1-HEK293 calcium flux, Fluo-4, BAM8-22 antagonism; active compounds read low | B-score at 10 µM | 1.3% of 310,000 active;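 active = calcium-response B-score plate-corrected more than 3 library SD below zero, starting fluorescence within 5 deviations, no agonist response on first addition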;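 note: peak minus trough fluorescence over baseline after final BAM8-22 challenge near maximal dose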
MrgX1 ag – activates human MrgX1 receptor signaling; Q96LB2; 0.44% of 310,000 active; B-score at 10 µM; MrgX1-HEK293 cells, Fluo-4 calcium fluorescence, agonist mode; active compounds read high;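 active = calcium response B-score plate-corrected fluorescence ratio at least 3 library SD, with starting fluorescence B-score inside 5 SD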
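Material: MrgX1-expressing HEK293 cells / Dosing: compound as first of three additions / Incubation: overnight seeding, then 1 h dark dye loading / Signal: Fluo-4 NW calcium fluorescence / Evaluation: B-scored fluorescence response ratio / Benchmarks: positive and negative control wells on each plate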
RGS4 act – RGS4 potentiation or activation; HEK293 M3R/inducible RGS4, carbachol calcium flux Fluo4; active compounds read low; B-score at 10 µM; 0.92% of 310,000 active; AID 463111;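 active = B-score of the integrated calcium signal more than 4 SD below the library mean, with starting fluorescence not abnormally high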;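 note: negative B-score means reduced calcium response which marks RGS4 activation or potentiation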
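Material: M3R-expressing HEK293 line, RGS4 induced by doxycycline | Schedule: Overnight RGS4 induction, 30 min dye load 37 °C, 20 min compound RT | Measured by: Fluo4 fluorescence kinetic imaging of calcium | Read-out: Integrated calcium ratio converted to B score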
RGS4 inh – human RGS4 inhibition. P49798. HEK293 M3R/RGS4 inducible, Fluo-4 calcium flux; active compounds read high; triggered by carbachol at its EC20. B-score at 10 µM. 0.45% of 310,000 active;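 active = B-score, a plate-corrected calcium signal, over three deviations above library mean, with baseline fluorescence within five deviations of library mean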;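 note: RGS4 expression induced by doxycycline in cells with stable M3 receptor; B-score is computed from the integrated fluorescence ratio over baseline after carbachol; higher B-score means a larger calcium signal and so more RGS4 inhibition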
Target sequence (P49798 whole entry, looked up): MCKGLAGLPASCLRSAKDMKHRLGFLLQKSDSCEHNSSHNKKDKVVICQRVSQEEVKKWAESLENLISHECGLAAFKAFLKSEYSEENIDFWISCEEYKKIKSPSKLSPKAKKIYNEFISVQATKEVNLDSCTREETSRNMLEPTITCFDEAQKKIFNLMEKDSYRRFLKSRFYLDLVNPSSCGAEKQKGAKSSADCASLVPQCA
MrgX1 PAM conf – reconfirmed allosteric activator of human MrgX1 receptor | shares compounds with MrgX1 allo act | MrgX1-HEK293, Fluo-4 calcium fluorescence, FDSS | activation (ratio percentage), % at 10 µM | 13% of 1,200 active | AID 602413;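 active = ratio at least 3 SD above the weak peptide control, stable starting fluorescence, no direct agonism earlier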;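 note: compound followed by low BAM8-22 agonist challenge near EC20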
HEK293 Ca flux – counter-screen for MrgX1 antagonists: effect in parental HEK293 cells; shares compounds with MrgX1 antagonist; Fluo-4 calcium fluorescence, FDSS; fluorescence ratio F(max-min)/F0 at 10 µM; 2% of 4,000 active; AID 624111;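 active = duplicate-averaged calcium fluorescence ratio at least three times the standard deviation of buffer wells, a nonspecific response in parental cells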
HEK293 Ca counter – MrgX1 allosteric activator counter-screen hit in parental HEK293 cells; parental HEK293 calcium flux, Fluo-4 fluorescence ratio; active compounds read high; fluorescence ratio F(max-min)/F0 at 10 µM; 0.4% of 4,000 active; shares compounds with MrgX1 antagonist;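 active = calcium fluorescence ratio, averaged over duplicates, at least 3 SD of the buffer-well ratio, meaning a nonspecific response in receptor-free cells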;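 note: untransfected parental HEK293 lacking MrgX1 used as counterscreen for MrgX1 allosteric activators; fluorescence change taken during the second addition on a kinetic imager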
HEK293 Ca cntr2 – counter-screen for MrgX1 activators: effect in parental HEK293 cells | Fluo-4 calcium fluorescence (FDSS); active compounds read high | fluorescence ratio F(max-min)/F0 at 10 µM | 8.7% of 4,000 active | AID 624115 | shares compounds with MrgX1 antagonist;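 active = calcium fluorescence ratio at least three times the spread of buffer wells, meaning a non-specific response in parental cells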
Of the large screens only hits and unclear results are named; the others gave an inactive call (follow-up assays come after a bar, where shown); ! = not active in a repeat. Rows were chosen to be rich in hits. Some 3.5% of all compounds tested hit in one or more screens of this group.

Cc1ccc(NC(=O)CSc2nnc(C3CC3)n2N)cc1S(=O)(=O)N1CCOCC1	MrgX1 allo act 7.9 | MrgX1 PAM conf inactive | HEK293 Ca flux inactive | HEK293 Ca counter inactive | HEK293 Ca cntr2 inactive
c1ccc2cc(OCCOCCOc3ccc4ccccc4c3)ccc2c1	MrgX1 allo act 13 | MrgX1 PAM conf inactive | HEK293 Ca flux inactive | HEK293 Ca counter inactive | HEK293 Ca cntr2 inactive
CS(=O)(=O)c1ccc2nc(NC(=O)c3ccco3)sc2c1	MrgX1 allo act 9 | MrgX1 PAM conf inactive | HEK293 Ca flux inactive | HEK293 Ca counter inactive | HEK293 Ca cntr2 inactive
CCOC(=O)C(Cc1ccccc1)C(=O)NCc1cccnc1 (stereo not drawn)	MrgX1 allo act 14 | MrgX1 PAM conf inactive | HEK293 Ca flux inactive | HEK293 Ca counter inactive | HEK293 Ca cntr2 inactive
Cc1c(NC(=O)C2(c3ccc(Cl)cc3)CCCC2)c(=O)n(-c2ccccc2)n1C	none
Cc1cc(=O)oc2c1c(C)nn2-c1nn[nH]n1	none
CC(CCc1ccccc1)NC(=S)NC(=O)c1ccco1 (stereo not drawn)	MrgX1 allo act 14 | MrgX1 PAM conf inactive | HEK293 Ca flux inactive | HEK293 Ca counter inactive | HEK293 Ca cntr2 inactive
NC(=O)c1ccc(Oc2ncc(C(F)(F)F)cc2Cl)cc1	none
COc1ccc(C(=O)N2CCN(c3ccccc3OC)CC2)cc1	none
CCOc1ccc(S(=O)(=O)n2nc(C)cc2C)cc1	none
CN1CCC(Oc2ccccc2Sc2ccc(C(F)(F)F)cc2)CC1	none
CC(C)(C)c1ccc(C2=CC(c3ccccc3)n3ncnc3N2)cc1 (stereo not drawn)	MrgX1 allo act 9.33 | MrgX1 PAM conf inactive | HEK293 Ca flux inactive | HEK293 Ca counter inactive | HEK293 Ca cntr2 57
O=C(NCCc1ccccc1)C(=O)c1c(-c2ccccc2)[nH]c2ccccc12	MrgX1 allo act 11 | MrgX1 PAM conf inactive | HEK293 Ca flux inactive | HEK293 Ca counter inactive | HEK293 Ca cntr2 inactive
O=S(=O)(N/N=C/c1ccc(OC2CSC2)cc1)c1ccccc1	none
CCC(=O)N(Cc1ccco1)c1nc(C(=O)Nc2ccc(Cl)cc2)c(C)s1	none
CC(C)n1nc(C(=O)Nc2nc3ccc(S(C)(=O)=O)cc3s2)c2ccccc2c1=O	none
CS(=O)(=O)N(CC(=O)N1CCN(c2cccc(Cl)c2)CC1)c1cccc(F)c1	MrgX1 allo act 8.2 | MrgX1 PAM conf inactive | HEK293 Ca flux inactive | HEK293 Ca counter inactive | HEK293 Ca cntr2 inactive
CNc1nc(Sc2ccc(C)cc2)cc(C(F)(F)F)n1	MrgX1 allo act 14.5 | MrgX1 PAM conf 16.2% | HEK293 Ca flux inactive | HEK293 Ca counter inactive | HEK293 Ca cntr2 inactive
CCOc1ncccc1C(=O)NCc1ccc(C)cc1	MrgX1 allo act 7.2 | MrgX1 PAM conf inactive | HEK293 Ca flux inactive | HEK293 Ca counter inactive | HEK293 Ca cntr2 inactive
COc1ccc(NC(=O)Cn2c(CCC(=O)O)ccc2-c2ccc(C)cc2)cc1	none
N=C1/C(=C/c2ccc(OCc3ccccc3F)cc2)C(=O)N=C2SC(CC(=O)N3CCOCC3)=NN12	MrgX1 allo act 35.1 | MrgX1 PAM conf 20.9% | HEK293 Ca flux inactive | HEK293 Ca counter inactive | HEK293 Ca cntr2 inactive
CCN(CC)S(=O)(=O)c1ccc(Cl)nc1	MrgX1 allo act 9.3 | MrgX1 PAM conf inactive | HEK293 Ca flux inactive | HEK293 Ca counter inactive | HEK293 Ca cntr2 inactive
Cn1nc(C(F)(F)F)c(-c2ccc(Br)cc2)c1NC(=O)c1ccco1	MrgX1 allo act 19.7 | MrgX1 PAM conf inactive | HEK293 Ca flux inactive | HEK293 Ca counter inactive | HEK293 Ca cntr2 inactive
CC(O)CNc1nc2ccccc2n1CC(=O)NC12CC3CC(CC(C3)C1)C2 (stereo not drawn)	MrgX1 allo act 7.4 | MrgX1 PAM conf inactive | HEK293 Ca flux inactive | HEK293 Ca counter inactive | HEK293 Ca cntr2 inactive
CC(NC(=O)c1ccco1)C(=O)N1CCCCC1 (stereo not drawn)	none
COCCn1c(=O)[nH]c(=O)c2c1nc(-c1ccc(-c3ccc(Cl)cc3[N+](=O)[O-])o1)n2Cc1ccccc1	none
c1ccc(-c2nc3c(ccc4ccccc43)[nH]2)nc1	MrgX1 allo act 6.8 | MrgX1 PAM conf inactive | HEK293 Ca flux inactive | HEK293 Ca counter inactive | HEK293 Ca cntr2 inactive
CC1(C)CC(=O)C=C(NCc2ccccc2)C1	none
O=C(Cn1cc(Cl)c([N+](=O)[O-])n1)NCCC1=CCCCC1	none
O=C(NCc1ccccn1)C(=O)NCC1OCCN1S(=O)(=O)c1ccc(F)cc1 (stereo not drawn)	none
Cc1ccccc1OC(C)C(=O)NCCC1=CCCCC1 (stereo not drawn)	MrgX1 allo act 10.9 | MrgX1 PAM conf inactive | HEK293 Ca flux inactive | HEK293 Ca counter inactive | HEK293 Ca cntr2 inactive
CC(C)Nc1nc(NC(C)(C)C)nc(Oc2ccc(=O)n(C)n2)n1	MrgX1 allo act 28 | MrgX1 PAM conf inactive | HEK293 Ca flux inactive | HEK293 Ca counter inactive | HEK293 Ca cntr2 inactive
O=C(COC(=O)c1ccccc1NC(=O)C1CC1)c1ccc2c(c1)OCCO2	none
O=C(CN1C(=O)c2cccnc2Oc2ccc(Cl)cc21)NC1CCCC1	none
CCc1ccc(/C=N/NC(=O)Cc2cccn2C)cc1	MrgX1 allo act 27 | MrgX1 PAM conf 13% | HEK293 Ca flux inactive | HEK293 Ca counter inactive | HEK293 Ca cntr2 inactive
CCOc1ccc(NC(=O)NC(=O)N(C(C)C)S(C)(=O)=O)cc1	MrgX1 allo act 10 | MrgX1 PAM conf inactive | HEK293 Ca flux inactive | HEK293 Ca counter inactive | HEK293 Ca cntr2 inactive
CC12CCC(=O)N1C(C(=O)Nc1nc3ccc(S(C)(=O)=O)cc3s1)CS2 (stereo not drawn)	none
COC(=O)c1c(N2C(=O)[C@H]3[C@@H](C2=O)[C@]2(C(=O)Nc4ccccc42)N2CCC[C@@H]32)sc(C)c1C	none
COc1ccc(C(=O)Nc2scc(-c3ccc(Cl)cc3Cl)c2C(N)=O)cc1	MrgX1 allo act 27.2 | MrgX1 PAM conf 20.3% | HEK293 Ca flux inactive | HEK293 Ca counter inactive | HEK293 Ca cntr2 inactive
Cn1c(SCC(=O)N2CCCC2=O)nnc1-c1ccccc1F	MrgX1 allo act 8.8 | MrgX1 PAM conf inactive | HEK293 Ca flux inactive | HEK293 Ca counter inactive | HEK293 Ca cntr2 inactive
C=CCSc1nc2ccccc2c(=O)n1C1CCOC(C)(C)C1 (stereo not drawn)	MrgX1 allo act 11.4 | MrgX1 PAM conf inactive | HEK293 Ca flux inactive | HEK293 Ca counter inactive | HEK293 Ca cntr2 inactive
C=CCNc1nc2c(c(=O)[nH]c(=O)n2C)n1CCCc1ccccc1	none
